17 molecules from ChEMBL document CHEMBL1127042, “Molecular size and flexibility as determinants of selectivity in the oxidation of N-methyl-4-phenyl-1,2,3,6-tetrahydropyridine analogs by monoamine oxidase A and B” (J Med Chem, 1993) can be followed below.

The target in data set [1] is Amine oxidase [flavin-containing] A (Homo sapiens) (UniProt P21397). Description: Ratio between TN and Km against MAO A.
In data set [2] the target is T1, Amine oxidase [flavin-containing] B (Bos taurus, UniProt P56560).
T1 sequence (P56560 whole entry): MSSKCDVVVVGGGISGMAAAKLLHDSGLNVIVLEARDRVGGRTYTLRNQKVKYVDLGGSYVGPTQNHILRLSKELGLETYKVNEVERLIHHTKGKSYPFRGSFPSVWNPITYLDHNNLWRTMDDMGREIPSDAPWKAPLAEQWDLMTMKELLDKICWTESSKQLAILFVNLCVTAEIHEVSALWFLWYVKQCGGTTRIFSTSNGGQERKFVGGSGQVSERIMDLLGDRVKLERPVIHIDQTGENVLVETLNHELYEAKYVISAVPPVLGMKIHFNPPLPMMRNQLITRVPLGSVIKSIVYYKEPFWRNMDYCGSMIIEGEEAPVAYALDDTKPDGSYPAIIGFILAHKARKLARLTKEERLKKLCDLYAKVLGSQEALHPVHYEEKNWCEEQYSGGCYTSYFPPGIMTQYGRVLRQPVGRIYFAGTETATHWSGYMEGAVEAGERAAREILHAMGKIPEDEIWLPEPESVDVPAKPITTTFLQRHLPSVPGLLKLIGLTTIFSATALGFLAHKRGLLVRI
Description: Turnover number against MAO B (umol of substrate/min per umol of enzyme). Particulars: cattle. Put shortly: (§1)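 Beef liver MAO B, purified. Initial oxidation rates measured polarographically at 30 °C in sodium phosphate buffer, pH 7.2, with 0.2% (w/v) Brij-35. The reaction was started by adding enzyme, dosed so rates were measurable within 60-120 s. Vmax came from double-reciprocal plots. Turnover number was Vmax per flavin content. Flavin content came from the optical density change on anaerobic reduction by benzylamine.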

The target of data set [3] is T1, Amine oxidase [flavin-containing] B. As to the kind of experiment: Ratio of turnover number(TN)and Km for MAO B. Particulars: cattle. The essentials: as §1
Data set [4] concerns the target T2, Amine oxidase [flavin-containing] A (Homo sapiens, UniProt P21397).
T2 sequence (P21397 whole entry): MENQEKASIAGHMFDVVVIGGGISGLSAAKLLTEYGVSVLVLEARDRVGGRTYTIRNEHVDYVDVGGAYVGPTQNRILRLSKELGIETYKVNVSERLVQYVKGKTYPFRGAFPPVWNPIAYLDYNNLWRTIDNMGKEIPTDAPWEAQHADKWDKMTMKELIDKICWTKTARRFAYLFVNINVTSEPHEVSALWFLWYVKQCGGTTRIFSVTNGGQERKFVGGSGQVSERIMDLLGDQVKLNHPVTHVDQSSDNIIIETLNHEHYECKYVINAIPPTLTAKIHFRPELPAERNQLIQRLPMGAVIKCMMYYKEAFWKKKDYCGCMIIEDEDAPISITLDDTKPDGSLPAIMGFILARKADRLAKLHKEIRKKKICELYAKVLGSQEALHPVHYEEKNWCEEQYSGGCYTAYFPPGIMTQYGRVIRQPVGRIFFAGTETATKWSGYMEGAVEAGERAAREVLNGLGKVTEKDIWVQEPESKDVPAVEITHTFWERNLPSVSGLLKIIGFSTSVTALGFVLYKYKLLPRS
As to the kind of experiment: Turnover number against MAO A (umol of substrate/min per umol of enzyme). The essentials: (§2)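 Human liver MAO A expressed in yeast, purified. Initial oxidation rates measured polarographically (O2 uptake) at 30 °C in sodium phosphate buffer, pH 7.2, with 0.2% (w/v) Brij-35. Enzyme was added last to start the reaction, and its amount was set so rates were read within 60-120 s. Vmax came from double-reciprocal plots. TN was Vmax divided by flavin content. Flavin content was found from the optical density change on anaerobic reduction by kynuramine.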

In data set [5] the target is T3, MAO A (amine oxidase [flavin-containing] A) (Homo sapiens, UniProt P21397).
T3 sequence (P21397 whole entry): T2 sequence (P21397 whole entry)
Description: Michaelis-Menten constant against MAO A. The essentials:
as §2

Data set [6] deals with T1, Amine oxidase [flavin-containing] B. Description: Ratio between TN and Km against MAO B. Particulars: cattle. The essentials: as §1

Each structure is given as a SMILES string. Values joined by “and” are separate entries in the source; they are usually repeats but may differ in a detail not shown here. Equal values may be shown once.

Broadly, the Km is the concentration of substrate that gives half-maximal velocity.

Consider `CN1CC=C(CCc2cccs2)CC1`, for which the Ratio is 389 in data set [1] and 1059 in data set [3]. Moreover, the TN was determined as 51.9 min⁻¹ in data set [2] and 42 min⁻¹ in data set [4].

Take `CN1CC=C(Cc2ccc3ccccc3c2)CC1`: the Ratio was 3344 in data set [1] and 326 in data set [3]. Besides, the TN turned out to be 274 min⁻¹ in data set [2] and 121 min⁻¹ in data set [4].

For `CN1CC=C(Cc2cccc3ccccc23)CC1`, the Ratio came to 2592 in data set [1] and 105 in data set [3]. For the same molecule, the TN worked out at 89 min⁻¹ in data set [2] and 443 min⁻¹ in data set [4].

On to `CN1CC=C(Cc2cccs2)CC1`, for which the Ratio in data set [1] turned out to be 175; in data set [3], 3270. In addition, the TN amounted to 337 min⁻¹ in data set [2] and 8.4 min⁻¹ in data set [4].

For `CN1CC=C(CCc2ccsc2)CC1`, the Ratio in data set [1] was determined as 228; in data set [3], 890. Moreover, the TN in data set [2] came out at 50.7 min⁻¹; in data set [4], 29.7 min⁻¹.

Take `CN1CC=C(CCc2ccc3ccccc3c2)CC1`: the results for the Ratio in data set [1] and in data set [3] were 2225 and 76, respectively. Also, the TN was determined as 79 min⁻¹ in data set [2] and 95.9 min⁻¹ in data set [4].

Regarding `CN1CC=C(CCc2ccccc2)CC1`, the values for the Ratio in data set [1] and in data set [3] were 1120 and 1130, respectively. Further, the TN in data set [2] worked out at 61 min⁻¹; in data set [4], 137 min⁻¹.

Turning to `CN1CC=C(CCc2cccc3ccccc23)CC1`, the Ratio is reported as 3187 in data set [1] and 62 in data set [3]. Further, the TN in data set [2] was determined as 80 min⁻¹; in data set [4] it was 244 min⁻¹.

With `CN1CC=C(c2cccs2)CC1`, the Ratio in data set [1] amounted to 28; in data set [3], 71. The results for the TN in data set [2] and in data set [4] were 12 min⁻¹ and 5.21 min⁻¹, respectively.

As to `CN1CC=C(c2ccc3ccccc3c2)CC1`, the Ratio turned out to be 2216 in data set [1] and 101 in data set [3]. The TN worked out at 73.5 min⁻¹ in data set [2] and 10.2 min⁻¹ in data set [4].

As to `CN1CC=C(c2ccccc2)CC1`, the Ratio came out at 143 in data set [1] and 523 in data set [3]. Moreover, the TN in data set [2] stood at 204 min⁻¹; in data set [4] it was 20 min⁻¹. The Km in data set [5] stood at 140 µM.

With `CN1CC=C(c2cccc3ccccc23)CC1`, the Ratio in data set [1] was 1893; in data set [3] it was 500. The values for the TN in data set [2] and in data set [4] were 55 min⁻¹ and 140 min⁻¹, respectively.

Turning to `CN1CC=C(Cc2ccsc2)CC1`, the Ratio was 98 in data set [1] and 785 in data set [3]. In addition, the figures for the TN in data set [2] and in data set [4] were 153 min⁻¹ and 13.3 min⁻¹, respectively.

As for `CN1CC=C(c2ccsc2)CC1`, the Ratio in data set [1] was 80 and 160. The TN in data set [2] came to 4.17 min⁻¹; in data set [4], 8.14 min⁻¹.

On to `CN1CC=C(Cc2ccccc2)CC1`, for which the Ratio in data set [1] is 139; in data set [3] it was 1250. Besides, the TN in data set [2] amounted to 193 min⁻¹; in data set [4] it was 9.2 min⁻¹.

With `NCc1ccccc1` [BENZYLAMINE], the Ratio was found to be 13 in data set [1] and 963 in data set [3]. For the same molecule, the TN in data set [2] amounted to 283 min⁻¹; in data set [4], 10 min⁻¹.

Take `NCCC(=O)c1ccccc1N` [KYNURAMINE]: the Ratio in data set [1] is 860; in data set [6], 1964. In addition, the TN in data set [2] worked out at 165 min⁻¹; in data set [4] it was 146 min⁻¹.
